Source: PubChem (The Scripps Research Institute Molecular Screening Center)
PAFAH1B3 inh: PAFAH1B3 enzyme inhibitors, primary screen, biochemical, fluorescence polarization, human | inhibition, % at 3.39 µM | recombinant PAFAH1B3, FP-rhodamine probe | Platelet-activating factor acetylhydrolase IB subunit alpha1 (Homo sapiens), Q15102 | hit rate 0.28% among 340,000;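 active = inhibition above the screen-wide average of all tested compounds plus 3 SD, cut at about 25% in these data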;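 note: 0% = enzyme with DMSO only and 100% = wells lacking PAFAH1B3 protein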
Target sequence (Q15102 whole entry, looked up): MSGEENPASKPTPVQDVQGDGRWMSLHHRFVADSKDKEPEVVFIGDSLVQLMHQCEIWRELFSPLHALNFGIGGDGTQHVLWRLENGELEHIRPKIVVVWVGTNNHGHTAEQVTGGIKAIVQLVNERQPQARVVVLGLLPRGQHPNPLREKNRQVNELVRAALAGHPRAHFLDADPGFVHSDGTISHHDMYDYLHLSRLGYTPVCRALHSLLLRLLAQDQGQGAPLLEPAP
pPAFAH FP inh: pPAFAH enzyme inhibitors, primary screen, biochemical, fluorescence polarization, human | recombinant pPAFAH, FP-rhodamine probe fluorescence polarization | inhibition, % at 3.39 µM | hit rate 1.5% among 330,000;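 active = inhibition above the mean inhibition across the screen plus 3 SD, cut at about 25% in these data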;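 note: inhibitors block binding of the rhodamine activity-based probe so polarization drops; 0% = enzyme with DMSO and 100% = wells lacking pPAFAH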
PAFAH2 FP inh: PAFAH2 enzyme inhibitors, primary screen, biochemical, fluorescence polarization, human; Platelet-activating factor acetylhydrolase 2, cytoplasmic (Homo sapiens), Q99487; recombinant PAFAH2, FP-rhodamine activity probe; inhibition, % at 3.39 µM; hit rate 0.99% among 340,000;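 active = inhibition above the mean over all tested compounds plus 3 SD, cut at about 30% in these data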;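 note: inhibitors block probe labeling of enzyme so polarization drops; 0% = enzyme with DMSO and 100% = wells lacking PAFAH2 protein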
PAFAH1B2 inh: PAFAH1B2 enzyme inhibitors, primary screen, biochemical, fluorescence polarization, human; hit rate 1.2% among 340,000; inhibition, % at 3.39 µM; recombinant PAFAH1B2, FP-rhodamine activity probe;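 active = inhibition above the mean of all tested compounds plus 3 SD, cut at about 24% in these data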;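 note: 0% = enzyme with DMSO and 100% = wells lacking PAFAH1B2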
Target sequence (P68402 whole entry, looked up): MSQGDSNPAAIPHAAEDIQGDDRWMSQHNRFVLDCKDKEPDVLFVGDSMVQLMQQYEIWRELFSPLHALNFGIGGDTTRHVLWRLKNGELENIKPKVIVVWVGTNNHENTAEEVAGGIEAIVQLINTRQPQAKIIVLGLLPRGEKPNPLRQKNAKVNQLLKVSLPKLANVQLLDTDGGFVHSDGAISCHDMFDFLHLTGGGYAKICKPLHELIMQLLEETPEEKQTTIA
ASAP1 GAP inh: inhibitors of human ASAP1 ArfGAP activity, primary screen, biochemical, fluorescence polarization | ASAP1-stimulated ARF1 GTP hydrolysis, GDP FP detection | inhibition, % at 16.5 µM | hit rate 0.19% among 360,000 | AID 624377, 2012; in the data active = inhibition above about 25%;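 note: 0% = vehicle with enzyme and substrate and 100% = no enzyme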
ARFGAP1 inhibitor: inhibitors of rat ARFGAP1 GAP activity, primary screen, biochemical, fluorescence polarization, GDP tracer. hit rate 0.26% among 360,000. Arfgap1-stimulated ARF1 GTP hydrolysis, GDP FP detection. ADP-ribosylation factor GTPase-activating protein 1 (Rattus norvegicus), Q62848. inhibition, % at 16.5 µM;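 active = inhibition above a per-plate limit, mean inhibition of low control wells plus 3 SD, cut at about 25% in these data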;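 note: 0% = DMSO wells with enzyme and 100% = wells lacking Arfgap1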
Target sequence (Q62848 1-136 limits assumed): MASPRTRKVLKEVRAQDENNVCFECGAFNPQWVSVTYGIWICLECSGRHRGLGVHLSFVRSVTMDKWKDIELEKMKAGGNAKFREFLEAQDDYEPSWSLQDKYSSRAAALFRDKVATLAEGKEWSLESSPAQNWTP
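Material: rat Arfgap1 GAP domain (His6, aa 1-136), purified enzyme. Also added: human ARF1(Δ1-17)-GTP substrate. Compound dosing: 16.5 µM single point, 1.26% DMSO. Timing: enzyme reaction 120 min at 25 °C after 20 min preincubation. Signal: GDP detection by fluorescence polarization. Read-out basis: percent inhibition of GAP-stimulated GDP formation, scaled between DMSO and no-Arfgap1 medians.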
Starred values were filed as active, the others as inactive; x = no result given. A selection: hits, their analogues and other compounds. The true share with any hit is near 2.8%.

SMILES | PAFAH1B3 inh | pPAFAH FP inh | PAFAH2 FP inh | PAFAH1B2 inh | ASAP1 GAP inh | ARFGAP1 inhibitor
O=C(Nc1ccc(F)cc1)C(CCc1ccccc1)N1CCN(c2cccc(C(F)(F)F)n2)CC1 (stereo unspecified) | x | x | x | x | 12 | 5
Cc1ccccc1NS(=O)(=O)c1ccc(C(=O)NCC(c2ccco2)N(C)C)cc1 (stereo unspecified) | -5 | 30* | 2 | 2 | 16 | 2
O=C(c1cnn2c(C(F)F)cc(-c3ccccc3)nc12)N1CCCc2ccccc21 | 4 | -4 | -10 | 3 | x | x
CNC(=O)c1cn2c3c(ccc(Cl)c3c1=O)OC(C)C2 (stereo unspecified) | 7 | x | 2 | 0 | -13 | -1
CCOC(=O)C1CCN(C(=O)Nc2ccc3nc(-c4ccco4)c(-c4ccco4)nc3c2)CC1 | 13 | 60* | 21 | 11 | x | x
Cc1ccccc1-c1nnnn1C1CCS(=O)(=O)C1 (stereo unspecified) | 6 | 2 | -5 | 4 | 5 | -1
O=C(CSc1ccccc1)OCC(=O)N1CCN(C(=O)c2ccco2)CC1 | -1 | 26* | 21 | 12 | -2 | 8
CCC1S/C(=N\S(=O)(=O)c2cccs2)N(C2CCCCC2)C1=O (stereo unspecified) | 4 | 1 | -2 | 25* | 5 | 4
Cc1sc(NC(=O)c2sc3nc4c(C)cccc4cc3c2N)c(C#N)c1C | 2 | 27* | 12 | 6 | 5 | 7
COc1ccc(OC)c(/C=C/C(=O)Oc2ccc(C(C)=O)cc2)c1 | 2 | 6 | 18 | 0 | 5 | 2
O=C(NCCc1ccc(O)cc1)c1ccc(Cl)cc1 | 7 | 0 | 0 | 5 | 13 | 1
COc1cc(C=O)ccc1OCCSc1ccc(C)cc1 | 5 | 11 | 0 | 35* | 4 | 3
Cc1ccc(CNC(=O)Nc2ccc(Cl)cc2)cc1 | 0 | 1 | -1 | 65* | -18 | -4
Cc1ccccc1NS(=O)(=O)c1ccc(C(=O)NCC2CCCO2)cc1 (stereo unspecified) | 1 | 25* | -2 | 1 | -6 | -20
CC(=O)Nc1ccc(S(=O)(=O)NCC(=O)NCCc2ccc(S(N)(=O)=O)cc2)cc1 | 3 | -4 | -4 | 5 | 3 | 0
O=C(Nn1nnnc1Nc1ccccc1)C12CC3CC(CC(C3)C1)C2 | 3 | 5 | 4 | 27* | 3 | -3
CC(=O)N(CC(=O)N(CC(=O)O)c1ccc(Cl)cc1)c1ccc(Cl)cc1 | 7 | x | 5 | 6 | -3 | 8
COc1ccc(S(=O)(=O)N2CCCCC2)cc1NC(=O)c1cccc(S(=O)(=O)N2CCOCC2)c1 | 8 | x | 8 | 6 | -5 | 7
O=C(c1ccccc1)c1coc2c1C(=O)c1ccccc1C2=O | 29* | 1 | 48* | 3 | 13 | 7
COc1ccc(-n2c(Cc3cccn3C)nnc2SCC(=O)N2CCOCC2)cc1 | 0 | 6 | -1 | 2 | 11 | 4
O=C(O)c1cccc(NC2=C(N3CCOCC3)C(=O)c3ccccc3C2=O)c1 | 24 | -3 | 18 | 5 | 19 | 21
Cc1c(N=Nc2ccc(O)cc2)c(=O)n(-c2ccccc2)n1C | 4 | 2 | 2 | 6 | 9 | -1
O=C(N[C@H](C(=O)N1CCC[C@H]1C(=O)NC1CCCC1)c1ccccc1)c1ccccc1 | x | x | x | x | -1 | -8
NC(=O)c1ccc(N=Cc2ccc([N+](=O)[O-])s2)cc1 | 13 | 14 | 60* | 8 | 12 | -1
O=C(COc1ccccc1[N+](=O)[O-])OCC(=O)c1ccc(Br)s1 | 1 | 26* | 13 | 2 | -22 | 4
SMILES | PAFAH1B3 inh | pPAFAH FP inh | PAFAH2 FP inh | PAFAH1B2 inh | ASAP1 GAP inh | ARFGAP1 inhibitor
COc1ccc(NC(=O)C23CC4CC(CC(Cl)(C4)C2)C3)cc1S(=O)(=O)N1CCOCC1 | 7 | 7 | 1 | 27* | 11 | 3
Cc1ccc(-c2ccc(/C=N/N3C(=O)C4C5C=CC(CC5)C4C3=O)o2)c([N+](=O)[O-])c1 (stereo unspecified) | -2 | 25* | 10 | 5 | 10 | 3
COC(=O)c1ccc(CNCC(O)COc2ccc(-c3ccccc3)cc2)cc1 (stereo unspecified) | -3 | -2 | -13 | 1 | 6 | 8
Cc1ccc(C(=O)NCc2ccco2)cc1S(=O)(=O)N1CCOCC1 | 12 | -4 | -2 | 4 | -5 | 7
COc1ccc(-c2oc(=O)c3cc(OC)c(OC)cc3c2-c2ccc3c(c2)OCO3)cc1 | -7 | 27* | -6 | 0 | 1 | -8
Cc1ccc(NS(=O)(=O)c2ccc(C(=O)NCCCN3CCCC3=O)cc2)cc1C | 1 | 31* | 6 | 1 | -1 | 7
Cc1oc(C)c2c(=O)ccc3c(c12)OC(N)=C(C#N)C3c1ccc(F)cc1 (stereo unspecified) | -3 | 32* | 1 | -2 | -2 | 3
CCc1nc2c(OCCC3CCCCC3)cccn2c1N(C)C(=O)COc1ccccc1 | x | x | x | x | 16 | -9
Cc1ccc(C(=O)N/N=C/c2ccc(-c3cccc(Cl)c3)o2)cn1 | 10 | 8 | -3 | 5 | -11 | 11
N#Cc1c(N)nc2c3c(sc(=N)c2c1N)NC(=O)CC3c1ccccc1 (stereo unspecified) | 7 | 28* | 2 | -6 | 0 | 6
COc1cccc(C2CC(=O)Nc3cc(C)c(C)cc32)c1 (stereo unspecified) | x | x | x | x | -10 | 2
CCCc1cc(=O)oc2cc(C)cc(OCC(=O)N[C@@H](CSCc3ccccc3)C(=O)O)c12 | -3 | 17 | 5 | 2 | -5 | -4
O=C(Nc1nnc(-c2cc(Cl)ccc2Cl)o1)c1ccco1 | 5 | 2 | -1 | 2 | 3 | 6
O=C(Nc1ccc(-c2csc(Nc3cccc(C(F)(F)F)c3)n2)cc1)c1ccccc1 | 10 | 12 | 1 | -5 | 16 | 10
CS(=O)(=O)N(CC(=O)N1CCN(c2ccccc2)CC1)Cc1ccc(Cl)cc1 | -5 | 4 | 2 | 25* | -4 | 2
CC1(C)CC(NC(=O)C2CCC(=O)N(Cc3ccccc3F)C2)CC(C)(C)C1 (stereo unspecified) | 15 | x | 3 | 28* | 0 | 8
Cc1cccc(C(=O)NCC(=O)NC(C)CCc2ccccc2)c1 (stereo unspecified) | 13 | 2 | 1 | 3 | 7 | 10
CCCCc1cc(=O)oc2cc(C)cc(OCC(=O)NC(Cc3ccc(Cl)cc3)C(=O)O)c12 (stereo unspecified) | 4 | 6 | -1 | 30* | -1 | -3
COc1ccc(NC(=O)COC(=O)c2cccn2C)cc1S(=O)(=O)N1CCCCC1 | 4 | -2 | 11 | 0 | 6 | -2
